Assay results reported in ChEMBL document CHEMBL4145531, “Synthesis of novel Chlorin e6-curcumin conjugates as photosensitizers for photodynamic therapy against pancreatic carcinoma” (Eur J Med Chem, 2018).
Blank lines part the entries; values can stand above or below the compound they belong to. Activity calls are given as the source filed them. The calls are words filed in the database; no cut-off is given here.

Legend:
[1] = Solubility of the compound in 2% DMSO/98% de-ionized water at 8.4 uM; assay type: physicochemical; settings: buffer
[2] = Induction of singlet oxygen production in DMSO assessed as DPBF absorption intensity (reference value: 100%); assay type: functional
Summary of the method: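 DPBF (50 µM in DMSO) was mixed with 1 µM photosensitizer in the dark. Samples were irradiated at 660 nm, 50 mW, 2 J/cm² for 40 s. Singlet oxygen was read as the decay of normalized DPBF absorbance at 418 nm relative to a DPBF-only control.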

[3] = Drug uptake in human AsPC1 cells at 5 uM by FACS analysis; assay type: ADME, cell-based; settings: aspc1, 5 µM, TDE = time-dependent effect
Summary of the method: (§1)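 AsPC-1 cells (2 x 10^5) were seeded and kept in the dark at 37 °C for 24h. They were then incubated with 5 µM compound for 30 min to 24h. Cells were harvested by trypsin, washed three times in PBS and resuspended in PBS. Uptake was read as mean fluorescence intensity by FACS.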

[4] = Drug uptake in human AsPC1 cells at 5 uM after 3 to 24 hrs by FACS analysis; assay type: ADME, cell-based; settings: aspc1, 5 µM; summary of the method: as §1
[5] = Dark toxicity in human AsPC1 cells assessed as reduction in cell viability after 72 hrs by MTT assay; assay type: cell-based
Summary of the method: (§2)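 AsPC-1 cells were grown in RPMI-1640, and MIA PaCa-2 and PANC-1 in DMEM, each with 10% FBS and 1% penicillin/streptomycin. 5.0 x 10^3 cells were seeded and left overnight at 37 °C. They were exposed to 0-300 µM compound for 3h without laser irradiation, then held 72h in the dark at 37 °C, 5% CO₂. Viability was read by MTT.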

ASPC1 [6] = experiment: Phototoxicity in human AsPC1 cells assessed as reduction in cell viability preincubated for 3 hrs followed by 9 J/cm2 laser light irradiation and measured after 72 hrs by MTT assay; assay type: functional, cell-based; settings: ASPC1, light or radiation study
Summary of the method: (§3)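 Cells were seeded at 5.0 x 10^3 per well and incubated overnight at 37 °C. AsPC-1 was in RPMI-1640 and MIA PaCa-2/PANC-1 in DMEM, with 10% FBS. Cells took up compound for 3h, then received 660 nm laser light (50 mW, 9 J/cm²).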

[7] = Selectivity index, ratio of IC50 for dark toxicity in human AsPC1 cells to IC50 for phototoxicity in human AsPC1 cells; assay type: cell-based; settings: read-out: Ratio IC50
Summary of the method: (§4)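 The ratio is the dark-toxicity IC50 over the phototoxicity IC50 in the same cell line, both from 72h MTT. The dark arm received no light. The photo arm was irradiated at 660 nm, 50 mW, 9 J/cm² after 3h compound exposure.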

[8] = Dark toxicity in human MIAPaCa2 cells assessed as reduction in cell viability after 72 hrs by MTT assay; assay type: cell-based, MIA PaCa-2; summary of the method: as §2
MIA PaCa-2 [9] = experiment: Phototoxicity in human MIAPaCa2 cells assessed as reduction in cell viability preincubated for 3 hrs followed by 9 J/cm2 laser light irradiation and measured after 72 hrs by MTT assay; assay type: functional, cell-based; settings: MIA PaCa-2, light or radiation study; summary of the method: as §3
[10] = Selectivity index, ratio of IC50 for dark toxicity in human MIAPaCa2 cells to IC50 for phototoxicity in human MIAPaCa2 cells; assay type: cell-based, MIA PaCa-2; settings: read-out: Ratio IC50; summary of the method: as §4
[11] = Dark toxicity in human PANC1 cells assessed as reduction in cell viability after 72 hrs by MTT assay; assay type: cell-based, PANC-1; summary of the method: as §2
PANC-1 [12] = experiment: Phototoxicity in human PANC1 cells assessed as reduction in cell viability preincubated for 3 hrs followed by 9 J/cm2 laser light irradiation and measured after 72 hrs by MTT assay; assay type: functional, cell-based; settings: PANC-1, light or radiation study; summary of the method: as §3
[13] = Selectivity index, ratio of IC50 for dark toxicity in human PANC1 cells to IC50 for phototoxicity in human PANC1 cells; assay type: cell-based, PANC-1; settings: read-out: Ratio IC50; summary of the method: as §4
[14] = Solubility of the compound in 2% DMSO/98% de-ionized water at 8.2 uM; assay type: physicochemical; settings: buffer
[15] = Drug uptake in human AsPC1 cells at 5 uM after 3 hrs by FACS analysis relative to chlorin e6; assay type: ADME, cell-based; settings: aspc1, 3 h; summary of the method: as §1
[16] = Drug uptake in human AsPC1 cells at 5 uM after 24 hrs by FACS analysis relative to chlorin e6; assay type: ADME, cell-based; settings: aspc1, 24 h; summary of the method: as §1
[17] = Drug uptake in human AsPC1 cells at 5 uM up to 0.5 to 24 hrs by FACS analysis; assay type: ADME, cell-based; settings: aspc1, 5 µM; summary of the method: as §1
ASPC1 [18] = experiment: Potency index, ratio of chlorin e6 IC50 to compound IC50 for phototoxicity in human AsPC1 cells; assay type: functional
MIA PaCa-2 [19] = experiment: Potency index, ratio of chlorin e6 IC50 to compound IC50 for phototoxicity in human MIAPaCa2 cells; assay type: functional
PANC-1 [20] = experiment: Potency index, ratio of chlorin e6 IC50 to compound IC50 for phototoxicity in human PANC1 cells; assay type: functional
ASPC1 [21] = experiment: Phototoxicity in human AsPC1 cells assessed as induction of apoptosis by measuring live cells at 20 nM preincubated for 3 hrs followed by 9 J/cm2 laser light irradiation and measured after 24 hrs by Annexin V-FITC/propidium iodide staining based flow cytometry (reference value: 91.51%); assay type: functional
ASPC1 [22] = experiment: Phototoxicity in human AsPC1 cells assessed as induction of apoptosis by measuring early apoptotic cells at 20 nM preincubated for 3 hrs followed by 9 J/cm2 laser light irradiation and measured after 24 hrs by Annexin V-FITC/propidium iodide staining based flow cytometry (reference value: 7.05%); assay type: functional
ASPC1 [23] = experiment: Phototoxicity in human AsPC1 cells assessed as induction of apoptosis by measuring late apoptotic cells at 20 nM preincubated for 3 hrs followed by 9 J/cm2 laser light irradiation and measured after 24 hrs by Annexin V-FITC/propidium iodide staining based flow cytometry (reference value: 0.41%); assay type: functional
ASPC1 [24] = experiment: Phototoxicity in human AsPC1 cells assessed as induction of apoptosis by measuring necrotic cells at 20 nM preincubated for 3 hrs followed by 9 J/cm2 laser light irradiation and measured after 24 hrs by Annexin V-FITC/propidium iodide staining based flow cytometry (reference value: 1.03%); assay type: functional
ASPC1 [25] = experiment: Phototoxicity in human AsPC1 cells assessed as induction of apoptosis by measuring live cells at 40 nM preincubated for 3 hrs followed by 9 J/cm2 laser light irradiation and measured after 24 hrs by Annexin V-FITC/propidium iodide staining based flow cytometry (reference value: 91.51%); assay type: functional
ASPC1 [26] = experiment: Phototoxicity in human AsPC1 cells assessed as induction of apoptosis by measuring early apoptotic cells at 40 nM preincubated for 3 hrs followed by 9 J/cm2 laser light irradiation and measured after 24 hrs by Annexin V-FITC/propidium iodide staining based flow cytometry (reference value: 7.05%); assay type: functional
ASPC1 [27] = experiment: Phototoxicity in human AsPC1 cells assessed as induction of apoptosis by measuring late apoptotic cells at 40 nM preincubated for 3 hrs followed by 9 J/cm2 laser light irradiation and measured after 24 hrs by Annexin V-FITC/propidium iodide staining based flow cytometry (reference value: 0.41%); assay type: functional
ASPC1 [28] = experiment: Phototoxicity in human AsPC1 cells assessed as induction of apoptosis by measuring necrotic cells at 40 nM preincubated for 3 hrs followed by 9 J/cm2 laser light irradiation and measured after 24 hrs by Annexin V-FITC/propidium iodide staining based flow cytometry (reference value: 1.03%); assay type: functional
ASPC1 [29] = experiment: Phototoxicity in human AsPC1 cells assessed as induction of apoptosis by measuring live cells at 60 nM preincubated for 3 hrs followed by 9 J/cm2 laser light irradiation and measured after 24 hrs by Annexin V-FITC/propidium iodide staining based flow cytometry (reference value: 91.51%); assay type: functional
ASPC1 [30] = experiment: Phototoxicity in human AsPC1 cells assessed as induction of apoptosis by measuring early apoptotic cells at 60 nM preincubated for 3 hrs followed by 9 J/cm2 laser light irradiation and measured after 24 hrs by Annexin V-FITC/propidium iodide staining based flow cytometry (reference value: 7.05%); assay type: functional
ASPC1 [31] = experiment: Phototoxicity in human AsPC1 cells assessed as induction of apoptosis by measuring late apoptotic cells at 60 nM preincubated for 3 hrs followed by 9 J/cm2 laser light irradiation and measured after 24 hrs by Annexin V-FITC/propidium iodide staining based flow cytometry (reference value: 0.41%); assay type: functional
ASPC1 [32] = experiment: Phototoxicity in human AsPC1 cells assessed as induction of apoptosis by measuring necrotic cells at 60 nM preincubated for 3 hrs followed by 9 J/cm2 laser light irradiation and measured after 24 hrs by Annexin V-FITC/propidium iodide staining based flow cytometry (reference value: 1.03%); assay type: functional
ASPC1 [33] = experiment: Phototoxicity in human AsPC1 cells assessed as induction of apoptosis by measuring downregulation of Bcl2 expression at 20 to 40 nM preincubated for 3 hrs followed by 9 J/cm2 laser light irradiation and measured after 24 hrs by Western blot analysis; assay type: functional, cell-based
Summary of the method: (§5)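 Cells in six-well plates were exposed to compound for 3h and irradiated at 660 nm (50 mW, 9 J/cm²), then incubated 24h. Lysis was on ice in modified RIPA buffer (pH 7.4) with protease inhibitors. After clearing at 10,000g for 10 min at 4 °C, proteins were separated by 10% SDS-PAGE, blotted and detected by ECL.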

ASPC1 [34] = experiment: Phototoxicity in human AsPC1 cells assessed as induction of apoptosis by measuring upregulation of Bax expression at 20 to 40 nM preincubated for 3 hrs followed by 9 J/cm2 laser light irradiation and measured after 24 hrs by Western blot analysis; assay type: functional, cell-based; summary of the method: as §5
ASPC1 [35] = experiment: Phototoxicity in human AsPC1 cells assessed as induction of apoptosis by measuring upregulation of cleaved caspase-9 expression at 20 to 40 nM preincubated for 3 hrs followed by 9 J/cm2 laser light irradiation and measured after 24 hrs by Western blot analysis; assay type: functional, cell-based; summary of the method: as §5
[36] = Solubility of the compound in 2% DMSO/98% de-ionized water at 8.7 uM; assay type: physicochemical; settings: buffer

solubility [1]: Soluble
Drug uptake [3]: Tde
Drug uptake [4]: Active
SMILES: C=Cc1c(C)c2cc3nc(c(CC(=O)OC)c4[nH]c(cc5nc(cc1[nH]2)C(C)=C5CC)c(C)c4C(=O)NCCCCCCNC(=O)CCCC(=O)Oc1ccc(/C=C/C(=O)CC(=O)/C=C/c2ccc(O)c(OC)c2)cc1OC)C(CCC(=O)OC)C3C (centres undefined)
Activity [2]: 10.1%
IC50 at 72 h [5]: 285 µM
IC50 (ASPC1 [6]): 10.1 µM
selectivity ratio [7]: 28.3
IC50 at 72 h [8]: 265 µM
IC50 (MIA PaCa-2 [9]): 47.3 µM
selectivity ratio [10]: 5.6
IC50 at 72 h [11]: > 300 µM
IC50 (PANC-1 [12]): 45.6 µM
selectivity ratio [13]: > 6.58

solubility [14]: Soluble
Drug uptake [3]: Tde
fold change (FC) [15]: 47
fold change (FC) [16]: 29
Drug uptake [17]: Active
SMILES: C=Cc1c(C)c2cc3nc(c(CC(=O)OC)c4[nH]c(cc5nc(cc1[nH]2)C(C)=C5CC)c(C)c4C(=O)NCCOCCOCCNC(=O)CCCC(=O)Oc1ccc(/C=C/C(=O)CC(=O)/C=C/c2ccc(O)c(OC)c2)cc1OC)C(CCC(=O)OC)C3C (centres undefined)
Activity [2]: 12.1%
IC50 at 72 h [5]: 186 µM
IC50 (ASPC1 [6]): 0.04 µM
selectivity ratio [7]: 4650
IC50 at 72 h [8]: 83 µM
IC50 (MIA PaCa-2 [9]): 0.035 µM
selectivity ratio [10]: 2370
IC50 at 72 h [11]: > 300 µM
IC50 (PANC-1 [12]): 0.04 µM
selectivity ratio [13]: > 7500
Ratio IC50 (ASPC1 [18]): 488
Ratio IC50 (MIA PaCa-2 [19]): 452
Ratio IC50 (PANC-1 [20]): 247
Activity (ASPC1 [21]): 77.38%
Activity (ASPC1 [22]): 15.09%
Activity (ASPC1 [23]): 6.1%
Activity (ASPC1 [24]): 1.43%
Activity (ASPC1 [25]): 70.74%
Activity (ASPC1 [26]): 16.27%
Activity (ASPC1 [27]): 10.77%
Activity (ASPC1 [28]): 2.22%
Activity (ASPC1 [29]): 51.45%
Activity (ASPC1 [30]): 24.82%
Activity (ASPC1 [31]): 15.65%
Activity (ASPC1 [32]): 8.08%
Activity (ASPC1 [33]): Active
Activity (ASPC1 [34]): Active
Activity (ASPC1 [35]): Active

solubility [36]: Soluble
Drug uptake [3]: Tde
Drug uptake [4]: Active
SMILES: C=Cc1c(C)c2cc3nc(c(CC(=O)OC)c4[nH]c(cc5nc(cc1[nH]2)C(C)=C5CC)c(C)c4C(=O)NCCCNC(=O)CCCC(=O)Oc1ccc(/C=C/C(=O)CC(=O)/C=C/c2ccc(O)c(OC)c2)cc1OC)C(CCC(=O)OC)C3C (centres undefined)
Activity [2]: 7.39%
IC50 at 72 h [5]: > 300 µM
IC50 (ASPC1 [6]): 5.74 µM
selectivity ratio [7]: > 52.3
IC50 at 72 h [8]: 200 µM
IC50 (MIA PaCa-2 [9]): 4.2 µM
selectivity ratio [10]: 47.6
IC50 at 72 h [11]: > 300 µM
IC50 (PANC-1 [12]): 4.58 µM
selectivity ratio [13]: > 65.5
